The record followed here is ChEMBL document CHEMBL1145189, “Synthesis and evaluation of S-acyl-2-thioethyl esters of modified nucleoside 5'-monophosphates as inhibitors of hepatitis C virus RNA replication” (J Med Chem, 2005).

Some results are limits rather than exact numbers.

A short description of assay [1]: Inhibitory concentration against hepatitis C virus NS5B-mediated RNA synthesis in HBI10A cells. The class given is functional, cell-based. To be noted: Homo sapiens.
The nature of assay [2]: Effective concentration against hepatitis C virus RNA replication in a subgenomic bicistronic replicon in HBI10A cells. It is filed as functional, cell-based. The conditions noted are these: Homo sapiens. In short, it runs like this:
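Stable Huh-7-derived HBI10A hepatoma line carrying a subgenomic bicistronic HCV replicon. Compound incubated with cells for 24 h. Relative replicon RNA then quantified by in situ ribonuclease protection assay.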

The subject of assay [3] is CHO. Nature of the assay: Effect of compound (10000 uM) on growth of CHO cells measured as population doublings from the beginning of the experiment as percent of controls after 20 hr of treatment (harvested at 20h of treatment). It is filed as functional, Cricetulus griseus. In short, it runs like this:
(§1)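 Exponentially growing CHO (clone WBL) monolayers treated for 20 h without S-9. DMSO stock diluted 100-fold into medium, giving 1% v/v DMSO as vehicle control. Cultures harvested at 20, 30 or 42 h after dosing. Growth expressed as population doublings from start of experiment as a percentage of controls.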

The subject of assay [4] is CHO. As to the kind of experiment: Effect of compound (10000 uM) on growth of CHO cells measured as population doublings from the beginning of the experiment as percent of controls after 20 hr of treatment (harvested at 42h of treatment). It is filed as functional, Cricetulus griseus. An outline of the steps: as §1
The test system of assay [5] is CHO. As to the kind of experiment: Percent of CHO cells with chromosomal aberrations were determined at 10000 uM compound after 20 hr of treatment (harvested at 30h of treatment). It is filed as functional, Cricetulus griseus. An outline of the steps:
(§2)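 CHO (clone WBL) monolayers treated for 20 h without S-9, with DMSO stock diluted 100-fold into medium. Harvest at 20, 30 or 42 h after dosing; colcemid added 1–2 h before harvest for metaphase arrest. Cells fixed, and 200 cells scored per point for % aberrant cells. Points not scored where toxicity prevented it. Comparison against concurrent controls.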

Assay [6] has as its system CHO. As to the kind of experiment: Percent of CHO cells with chromosomal aberrations were determined at 10000 uM compound after 20 hr of treatment (harvested at 42h of treatment). It is filed as functional, Cricetulus griseus. An outline of the steps: as §2
In assay [7] the test system is CHO. As to the kind of experiment: Percent of CHO cells with chromosomal aberrations were determined at 10000 uM compound after 20 hr of treatment (harvested at 20h of treatment). The class given is functional, Cricetulus griseus. In short, it runs like this: as §2
In assay [8] the test system is CHO. Nature of the assay: Effect of compound (10000 uM) on growth of CHO cells measured as population doublings from the beginning of the experiment as percent of controls after 20 hr of treatment (harvested at 30h of treatment). The class given is functional, Cricetulus griseus. In short, it runs like this: as §1
The test system of assay [9] is Huh-7. As to the kind of experiment: Average intracellular Metabolism was measured in human Huh-7 cells after 3 h of incubation. It is filed as functional. An outline of the steps: (§3)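 Radiolabeled 5-[³H] compound at 2 µM incubated with Huh-7 (passage 27) or HBI10A (passage 15) cells for 3 or 23 h. Cells extracted and analysed by ion pair reverse-phase HPLC. Triphosphate reported as pmol/million cells, with major metabolic byproducts noted. Averages of at least three separate experiments.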

The nature of assay [10]: Average intracellular Metabolism was measured in human HBI10A cells after 23 hr of incubation. It is filed as functional. In short, it runs like this: as §3
Assay [11] is described as follows: Cytotoxic concentration of compound in human HBI10A cells infected with hepatitis C virus in MTS assay. The class given is functional. In short, it runs like this: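 MTS cytotoxicity run on samples parallel to the replicon assay, at the same time (24 h compound exposure). Cells plated at 2.0 × 10⁴/well and compound added next day at 2× in medium. Incubation at 37 °C, 5% CO₂. MTS reagent added for 1 h, then absorbance read at 490 nm.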
On the technique in general: Tetrazolium dyes change colour on reduction, which living cells bring about.

Assay [12] is described as follows: Average intracellular Metabolism was measured in human HBI10A cells after 3 h of incubation. It is filed as functional. An outline of the steps: as §3
Assay [13] concerns Huh-7. Nature of the assay: Average intracellular Metabolism was measured in human Huh-7 cells after 23 hr of incubation. The class given is functional. In short, it runs like this: as §3

As to `CO[C@@H]1[C@H](O)[C@@H](CO)O[C@H]1n1cnc2c(O)nc(N)nc21`, half-maximal inhibition in [1] (IC50) was put at 1.2 µM. The EC50 in assay [2] is greater than 50 µM.

`Nc1nc(O)c2ccn([C@@H]3O[C@H](CO)C[C@H]3O)c2n1` gave an IC50 in assay [1] of 0.08 µM. The same molecule displayed an EC50 in assay [2] greater than 50 µM.

On to `Nc1ccn([C@H]2CC[C@@H](CO)O2)c(=O)n1` [ZALCITABINE], for which the Growth in [3] turned out to be 65%; in assay [4], 105%; in [8], 101%. For the same molecule, the Aberrant cells amounted to 8% in assay [5], 3% in assay [6] and 9.5% in assay [7].

The molecule `CO[C@@H]1[C@H](O)[C@@H](CO)O[C@H]1n1ccc2c(O)nc(N)nc21` displayed an IC50 in [1] of 0.35 µM. The same molecule gave an EC50 in [2] greater than 50 µM.

With `CO[C@@H]1[C@H](O)[C@@H](CO)O[C@H]1n1ccc(N)nc1=O`, the Activity in assay [9] amounted to 0.17 pmol/million cells; in assay [10], 0.18 pmol/million cells; in assay [12], 0.05 pmol/million cells; in [13] it was 0.61 pmol/million cells. In assay [1], this molecule displayed an IC50 of 3.8 µM. In assay [11], the CC50 was greater than 100 µM. For the same molecule, the EC50 in [2] was determined as 21 µM.

As for `Nc1ccn([C@@H]2O[C@H](CO)C[C@H]2O)c(=O)n1`, the midpoint of inhibition in assay [1], the IC50, lay at 1.2 µM. The molecule further yielded a CC50 in assay [11] greater than 50 µM. Moreover, in assay [2], a half-maximal effect (EC50) was put at 25 µM.

What is called IC50 is the concentration at which inhibition is half-maximal. A lower IC50 goes with higher potency. Broadly, the EC50 is the concentration needed to bring the measured effect to its halfway point. Read a high EC50 as a need for much substance. As a reminder, the CC50 is the concentration at which the toxic effect on the cells reaches its halfway point.
